In publication PMC7415440 (Drug Design, Development and Therapy, 2020):

Experiments:
[1] = Major metabolites in samples of the highest dose groups; assay type: in vivo, human; conditions: 600 mg in SAD and 450 mg in MAD
tMCAO stroke model = tMCAO stroke model using monkeys; cited from earlier work
[2] = rats, 4-week GLP toxicology study; cited from earlier work
[3] = SAD study safety and tolerability assessment; assay type: in vivo, human; conditions: for Number of Subjects with AEs (%) / Number of Subjects with Drug Related AEs (% total): 6 subjects
Procedure, shortened: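 Randomised, double-blind, placebo-controlled trial in healthy Korean males (active:placebo 6:2 per group), single iv infusion in normal saline over 0.5 h at 35–600 mg. Dose escalation was decided by the DSMB. Subjects were in-house days 1–2, revisited day 3, and had follow-up 7 days post-dose. Monitoring covered vital signs, 12-lead ECG, haematology, chemistry, urinalysis, physical exams and AEs, with relationship to drug assigned.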

[4] = MAD study safety and tolerability assessment; assay type: in vivo, human; conditions: for Number of Subjects with AEs (%) / Number of Subjects with Drug Related AEs (% total): 6 subjects
Procedure, shortened: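 Double-blind, placebo-controlled trial in healthy Korean males (active:placebo 6:2 per group), infused iv in normal saline over 1 h every 12 h, seven doses over 3.5 days, at 150, 300 or 450 mg. Subjects were in-house days 1–5, with follow-up 8 days after the last dose. Monitoring covered vital signs, 12-lead ECG, clinical labs, physical exams and AEs, with intensity and relationship to drug recorded.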

[5] = single iv dose, n=40, number of subjects [cases]
[6] = multiple iv doses, n=24, number of subjects [cases]

For `CCOc1cc(CN2CCOCC2)cc2[nH]c(=O)c3c(c12)NCCC3.Cl.Cl.O.O` [JPI-289], the “number of metabolites detected” value [1] is given as “Twenty-two”, the “decrease in infarction volume” value (tMCAO stroke model) is given as 53% and the “no observed adverse event level” value [2] is given as 40 mg/kg. For the same molecule, the “intensity of AEs” value ([3]; SAD) was “mild in intensity”, the “abnormalities in laboratory tests, physical examinations, vital signs, or electrocardiograms” value ([3]; SAD and MAD) was “No clinically significant abnormalities” and the “intensity of AEs” value ([3]; SAD and MAD studies together) was “all mild in intensity”. The maximum tolerated dose ([3]; SAD, decided by DSMB, dizziness as dose-limiting toxicity) was 600 mg, the tolerability ([3]; SAD, dose range 35–600 mg) was “well tolerated” and the “serious AEs” value ([3]; entire course of the study (SAD and MAD)) was “No serious AEs occurred”. The “Number of Subjects with AEs (%)” value ([3]; single iv dose 35 mg) was 3 (50.0), the “Number of Subjects with Drug Related AEs (% total)” value (“Number of Subjects … (% total)” below) ([3]; single iv dose 35 mg) was 1 (16.7) and the “Number of Subjects with AEs (%)” value ([3]; single iv dose 75 mg) was 0 (0.0). For the same molecule, the “Number of Subjects … (% total)” value ([3]; single iv dose 75 mg) was 0 (0.0), the “Number of Subjects with AEs (%)” value ([3]; single iv dose 150 mg) was 0 (0.0) and the “Number of Subjects … (% total)” value ([3]; single iv dose 150 mg) was 0 (0.0). The “Number of Subjects with AEs (%)” value ([3]; single iv dose 300 mg) was 0 (0.0), the “Number of Subjects … (% total)” value ([3]; single iv dose 300 mg) was 0 (0.0) and the “Number of Subjects with AEs (%)” value ([3]; single iv dose 600 mg) was 3 (50.0). For the same molecule, the “Number of Subjects … (% total)” value ([3]; single iv dose 600 mg) was 3 (50.0), the “Abdominal discomfort, Drug-Related” value [3, 5] was 0 [0] and the “Abdominal discomfort, Not Related” value [3, 5] was 0 [0]. The “Abdominal discomfort, Total” value [3, 5] was 0 [0], the “Bilirubin total increased, Drug-Related” value [3, 5] was 1 [1] and the “Bilirubin total increased, Not Related” value [3, 5] was 0 [0]. For the same molecule, the “Bilirubin total increased, Total” value [3, 5] was 1 [1], the “Diarrhea, Drug-Related” value [3, 5] was 0 [0] and the “Diarrhea, Not Related” value [3, 5] was 1 [1]. For the same molecule, the “Diarrhea, Total” value [3, 5] was 1 [1], the “Dizziness, Drug-Related” value [3, 5] was 3 [4] and the “Dizziness, Not Related” value [3, 5] was 0 [0]. For the same molecule, the “Dizziness, Total” value [3, 5] was 3 [4], the “Fever, Drug-Related” value [3, 5] was 0 [0] and the “Fever, Not Related” value [3, 5] was 0 [0]. The “Fever, Total” value [3, 5] was 0 [0], the “Headache, Drug-Related” value [3, 5] was 0 [0] and the “Headache, Not Related” value [3, 5] was 0 [0]. The “Headache, Total” value [3, 5] was 0 [0], the “Heart rate increased, Drug-Related” value [3, 5] was 0 [0] and the “Heart rate increased, Not Related” value [3, 5] was 1 [1]. The “Heart rate increased, Total” value [3, 5] was 1 [1], the “Sinus tachycardia, Drug-Related” value [3, 5] was 0 [0] and the “Sinus tachycardia, Not Related” value [3, 5] was 0 [0]. For the same molecule, the “Sinus tachycardia, Total” value [3, 5] was 0 [0], the “Stomatitis, Drug-Related” value [3, 5] was 0 [0] and the “Stomatitis, Not Related” value [3, 5] was 0 [0]. The “Stomatitis, Total” value [3, 5] was 0 [0], the “Urticaria, Drug-Related” value [3, 5] was 0 [0] and the “Urticaria, Not Related” value [3, 5] was 0 [0]. For the same molecule, the “Urticaria, Total” value [3, 5] was 0 [0], the “intensity of AEs” value ([4]; MAD) was “mild in intensity” and the tolerability ([4]; MAD, dose range 150–450 mg) was “well tolerated”. The “total number of AEs” value ([4]; MAD, in seven subjects) was 12, the “Number of Subjects with AEs (%)” value ([4]; multiple iv doses 150 mg) was 0 (0.0) and the “Number of Subjects … (% total)” value ([4]; multiple iv doses 150 mg) was 0 (0.0). The “Number of Subjects with AEs (%)” value ([4]; multiple iv doses 300 mg) was 1 (16.7), the “Number of Subjects … (% total)” value ([4]; multiple iv doses 300 mg) was 1 (16.7) and the “Number of Subjects with AEs (%)” value ([4]; multiple iv doses 450 mg) was 5 (83.3). The “Number of Subjects … (% total)” value ([4]; multiple iv doses 450 mg) was 4 (66.7), the “Abdominal discomfort, Drug-Related” value [4, 6] was 0 [0] and the “Abdominal discomfort, Not Related” value [4, 6] was 1 [1]. The “Abdominal discomfort, Total” value [4, 6] was 1 [1], the “Bilirubin total increased, Drug-Related” value [4, 6] was 1 [1] and the “Bilirubin total increased, Not Related” value [4, 6] was 0 [0]. The “Bilirubin total increased, Total” value [4, 6] was 1 [1], the “Diarrhea, Drug-Related” value [4, 6] was 0 [0] and the “Diarrhea, Not Related” value [4, 6] was 1 [1]. The “Diarrhea, Total” value [4, 6] was 1 [1], the “Dizziness, Drug-Related” value [4, 6] was 2 [2] and the “Dizziness, Not Related” value [4, 6] was 0 [0]. For the same molecule, the “Dizziness, Total” value [4, 6] was 2 [2], the “Fever, Drug-Related” value [4, 6] was 1 [1] and the “Fever, Not Related” value [4, 6] was 0 [0]. The “Fever, Total” value [4, 6] was 1 [1], the “Headache, Drug-Related” value [4, 6] was 2 [2] and the “Headache, Not Related” value [4, 6] was 0 [0]. For the same molecule, the “Headache, Total” value [4, 6] was 2 [2], the “Heart rate increased, Drug-Related” value [4, 6] was 0 [0] and the “Heart rate increased, Not Related” value [4, 6] was 0 [0]. The “Heart rate increased, Total” value [4, 6] was 0 [0], the “Sinus tachycardia, Drug-Related” value [4, 6] was 1 [1] and the “Sinus tachycardia, Not Related” value [4, 6] was 0 [0]. For the same molecule, the “Sinus tachycardia, Total” value [4, 6] was 1 [1], the “Stomatitis, Drug-Related” value [4, 6] was 1 [1] and the “Stomatitis, Not Related” value [4, 6] was 0 [0]. For the same molecule, the “Stomatitis, Total” value [4, 6] was 1 [1], the “Urticaria, Drug-Related” value [4, 6] was 2 [2] and the “Urticaria, Not Related” value [4, 6] was 0 [0]. The “Urticaria, Total” value [4, 6] was 2 [2].
